Source: article PMC3326416 (Journal of the American Chemical Society, 2012)
Where “and” joins values, the source holds several entries; their conditions need not be identical. Equal values may be shown once. Entries after “also recorded” stand apart in the source; their conditions may differ.

Tests used:
PME-1 [1] = conditions: acylation of active-site serine nucleophile; cited from earlier work
PME-1 [2] = target: T1, PME-1 (Mus musculus, UniProt Q8BVQ5); assay: ABPP-SILAC in Neuro-2A cells, PME-1; assay type: cell-based; conditions: 100 nM, 2 h
T1 sequence (Q8BVQ5 1-386): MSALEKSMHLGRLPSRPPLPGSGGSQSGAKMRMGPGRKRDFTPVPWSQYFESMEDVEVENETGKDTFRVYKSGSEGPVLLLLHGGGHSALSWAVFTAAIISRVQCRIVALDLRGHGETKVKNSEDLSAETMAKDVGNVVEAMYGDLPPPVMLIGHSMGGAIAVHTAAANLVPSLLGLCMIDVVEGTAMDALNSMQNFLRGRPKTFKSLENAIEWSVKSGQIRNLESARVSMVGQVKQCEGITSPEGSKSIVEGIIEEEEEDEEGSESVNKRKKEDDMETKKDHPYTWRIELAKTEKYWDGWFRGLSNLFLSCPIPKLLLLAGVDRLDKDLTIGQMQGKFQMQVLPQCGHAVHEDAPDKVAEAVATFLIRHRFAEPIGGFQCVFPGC
Summary of the method: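 Neuro-2A cells were grown in isotopically light or heavy amino acids: light cells got DMSO, heavy cells got test compound at 100 nM for 2 h. Proteomes were labelled with FP-biotin, mixed 1:1, avidin-enriched and analysed by LC/LC-MS/MS on an LTQ-Velos Orbitrap. Activity is the heavy:light MS1 ion ratio of tryptic peptides, reported as mean ± SEM over all peptides quantified per hydrolase.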

ABHD10 [3] = target: T2, ABHD10 (Mus musculus, UniProt Q6PE15); assay: ABPP-SILAC in Neuro-2A cells, ABHD10; assay type: cell-based
T2 sequence (Q6PE15 44-297): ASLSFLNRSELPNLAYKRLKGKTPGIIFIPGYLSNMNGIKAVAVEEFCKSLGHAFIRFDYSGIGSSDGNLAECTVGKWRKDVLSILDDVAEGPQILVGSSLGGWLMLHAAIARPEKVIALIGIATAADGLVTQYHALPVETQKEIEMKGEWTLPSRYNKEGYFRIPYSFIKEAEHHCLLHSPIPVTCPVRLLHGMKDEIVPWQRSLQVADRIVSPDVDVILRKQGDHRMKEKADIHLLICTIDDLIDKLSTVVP

ABHD10 [4] = target: T2, ABHD10; assay: Gel-based ABPP in situ in Neuro2A cells, ABHD10; assay type: cell-based; conditions: single treatment, 250 nM
Summary of the method: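 Neuro-2A cells received a single in situ treatment with test compound at 250 nM. ABHD10 activity was then followed by gel-based ABPP of cell proteomes over a period of up to 6 h after treatment.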

ABHD10 [5] = target: T2, ABHD10; assay: ABPP-SILAC in BW5147-derived mouse T-cell hybridoma cells, ABHD10; assay type: cell-based
Summary of the method: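 ABPP-SILAC in a second line, BW5147-derived mouse T-cell hybridoma cells. Cells were cultured in light or heavy amino acids and treated with DMSO or test compound. Proteomes were FP-biotin-labelled, combined 1:1, avidin-enriched and analysed by LC/LC-MS/MS. Serine hydrolase activity was quantified from heavy:light MS1 ratios of tryptic peptides.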

serine hydrolases = assay: Gel-based ABPP in situ in Neuro2A cells, off-target serine hydrolases; assay type: cell-based, mouse
Summary of the method: (§1)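 Intact Neuro-2A cells were treated with test compound at 10–0.001 µM for 2 h. Membrane and soluble proteomes were then analysed by gel-based competitive ABPP, and IC50 was derived from the gel signal. Data are mean ± SEM, n = 3/group.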

ABHD10 [6] = target: T2, ABHD10; assay: Competitive ABPP of Neuro2A proteomes; assay type: biochemical
PME-1 [7] = target: T1, PME-1; assay: Gel-based ABPP in situ in Neuro2A cells, PME-1; assay type: cell-based; conditions: up to 10 µM, 2 h
Summary of the method: as §1

| inhibition of ABHD10 (ABPP-SILAC), in words (ABHD10 [3]; 100 nM, 2 h) | loss in ABHD10 activity (ABHD10 [3]; 100 nM, 2 h, ABPP-SILAC, ~40 serine hydrolase activities detected) [%] | inhibition of ABHD10 at higher concentration (ABHD10 [3]; 250 nM) | time complete inhibition of ABHD10 was maintained (ABHD10 [4]) | inhibition of ABHD10 in second cell line (ABHD10 [5]) | selectivity for ABHD10 over ABHD6, PREP, PME-1, and other serine hydrolases (ABHD10 [6]) | IC50 (ABHD10 [6]; read-out: IC50 ABHD10, in vitro) | inhibition of PME-1 in situ (PME-1 [7]) | SMILES | inhibition of PME-1 in cells and mice (PME-1 [1]) | disruption of PME-1 activity (ABPP-SILAC) (PME-1 [2]) | concentration at which off-targets are detected (serine hydrolases) [µM] |
| --- | --- | --- | --- | --- | --- | --- | --- | --- | --- | --- | --- |
| – | – | – | – | – | – | – | – | COC(=O)N1C(=O)[C@](c2ccccc2)(C2CCCC2)N1C(=O)OC [ABL127] | irreversibly inhibit | complete and selective disruption; also recorded: selective inhibition | – |
| selective inhibition | > 95 | complete and selective inhibition | at least 6 h | complete and selective inhibition | at least 40 fold | ~30 nM and 30 nM | no significant inhibition | CCC1(c2ccc(C)cc2)C(=O)N(C(=O)OC(C)C)N1C(=O)OC(C)C (centres unmarked) [ABL303] | – | – | ≥ 1 |
